{"data": "Measured values gathered from unrelated publications", "observed": "cell growth or viability", "note": "Lines come from different studies, so protocols differ."}
{"SMILES": "O=C(/C=C/c1cccc(C(=O)NO)c1)NO", "cell line": "OCI-Ly1", "technique": "ATP luminescence", "concentration": "0.1 µM", "time": "5 days", "endpoint": "viability", "value": "181%"}
{"SMILES": "CCCCCCCCCCCCCCCCCCOc1ccccc1CC(=O)OCC[N+](CC)(CC)CC", "cell line": "HOP-92", "technique": "SRB", "concentration": "10 µM", "endpoint": "inhibition", "value": "93.2%"}
{"SMILES": "O=C(Nc1ccc(C2CCCCC2)cc1)[C@H]1O[C@H](O[C@@H]2[C@@H](OCc3ccc4ccccc4c3)[C@H](O[C@H]3O[C@H](CNS(=O)(=O)O)[C@@H](OCc4ccc5ccccc5c4)C[C@H]3NS(=O)(=O)O)[C@@H](NS(=O)(=O)O)C[C@H]2NS(=O)(=O)O)[C@H](OCc2ccc3ccccc3c2)[C@@H](NS(=O)(=O)O)[C@@H]1OCc1ccc2ccccc2c1", "cell line": "4T1", "technique": "CCK-8", "concentration": "120 µM", "time": "48 h", "endpoint": "viability", "value": "5 to 10%"}
{"SMILES": "CCCCCCCCCCCCCCCCCCOCC(COP(=O)([O-])OCC[N+](C)(C)C)OC (stereo not drawn)", "cell line": "HOP-62", "technique": "SRB", "concentration": "10 µM", "endpoint": "inhibition", "value": "56%"}
{"SMILES": "NCCNC(=O)c1ccc(-c2nc3ccc4[nH]ncc4c3c3c2CCCC3)cc1", "cell line": "K562", "technique": "resazurin", "time": "72 h", "endpoint": "GI50", "value": "6.1 µM"}
{"SMILES": "CC(=O)OC[C@H]1O[C@@H](n2cnc(N)nc2=O)[C@H](OC(C)=O)[C@@H]1OC(C)=O", "cell line": "OCI-Ly1", "technique": "ATP luminescence", "concentration": "0.5 µM", "time": "5 days", "endpoint": "viability", "value": "169%"}
{"SMILES": "CCCCCCCCCCCCCCCCCCOc1ccccc1CC(=O)OCC[N+](C)(C)C", "cell line": "HOP-62", "technique": "SRB", "concentration": "10 µM", "endpoint": "inhibition", "value": "95.1%"}
{"SMILES": "CN(C)CCNC(=O)c1ccc(-c2nc3ccc4[nH]ncc4c3c3c2CCCC3)cc1", "cell line": "K562", "technique": "resazurin", "time": "72 h", "endpoint": "GI50", "value": "1.3 µM"}
{"SMILES": "CCCCCCCCCCCCCCCCCCOc1cccc(CC(=O)OCC[N+](CC)(CC)CC)c1", "cell line": "HOP-62", "technique": "SRB", "concentration": "10 µM", "endpoint": "inhibition", "value": "30.9%"}
{"SMILES": "COC(=O)CNC(=O)C(=O)OC", "cell line": "OCI-Ly1", "technique": "ATP luminescence", "concentration": "0.5 µM", "time": "5 days", "endpoint": "viability", "value": "168%"}
{"SMILES": "O=C(NCCN1CCCC1)c1ccc(-c2nc3ccc4[nH]ncc4c3c3c2CCCC3)c(F)c1", "cell line": "K562", "technique": "resazurin", "time": "72 h", "endpoint": "GI50", "value": "1.7 µM"}
{"SMILES": "O=C(Nc1ccc(Cl)cc1)C1CCCN(C(=O)c2cc(C(F)(F)F)cc(C(F)(F)F)c2)C1 (racemic)", "cell line": "OCI-Ly1", "technique": "ATP luminescence", "concentration": "0.1 µM", "time": "5 days", "endpoint": "viability", "value": "191%"}
{"SMILES": "CCCCCCCCCCCCCCCCCCOc1ccccc1CC(=O)OCC[N+]1(C)CCOCC1", "cell line": "HOP-92", "technique": "SRB", "concentration": "10 µM", "endpoint": "inhibition", "value": "55.8%"}
{"SMILES": "O=C(NO)c1ccc(CC(=O)N(CCO)c2ccccc2)cc1", "cell line": "OCI-Ly1", "technique": "ATP luminescence", "concentration": "0.1 µM", "time": "5 days", "endpoint": "viability", "value": "94.6%"}
{"SMILES": "NC(=O)c1ccc(-c2nc3ccc4[nH]ncc4c3c3c2CCCC3)cc1", "cell line": "K562", "technique": "resazurin", "time": "72 h", "endpoint": "GI50", "value": "7.6 µM"}
